Laboratory results published in ChEMBL document CHEMBL3132830, “Discovery of a Potent Anti-tumor Agent through Regioselective Mono-N-acylation of 7H-Pyrrolo[3,2-f]quinazoline-1,3-diamine” (Medchemcomm, 2013).
Active and inactive are the calls of the source. The rule behind the calls is not given here.

Experiments:
[1] = tested on: MDA-MB-468; assay: Growth inhibition of human MDA-MB-468 cells after 72 hrs by MTT assay; format: functional; settings: MDA-MB-468, 72 h
In short: (§1)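 MTT assay in triple-negative breast cancer cells; 72 h continuous compound exposure; top concentration tested 100 μM. GI50 is the concentration giving 50% growth inhibition over 72 h. Values are mean ± SD of at least two independent experiments, each run in duplicate.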

[2] = tested on: MDA-MB-231; assay: Growth inhibition of human MDA-MB-231 cells after 72 hrs by MTT assay; format: functional; settings: MDA-MB-231, 72 h; in short: as §1
[3] = target: T1, Dihydrofolate reductase (Homo sapiens) (UniProt P00374); assay: Inhibition of human DHFR up to 10 uM
T1 sequence (whole entry): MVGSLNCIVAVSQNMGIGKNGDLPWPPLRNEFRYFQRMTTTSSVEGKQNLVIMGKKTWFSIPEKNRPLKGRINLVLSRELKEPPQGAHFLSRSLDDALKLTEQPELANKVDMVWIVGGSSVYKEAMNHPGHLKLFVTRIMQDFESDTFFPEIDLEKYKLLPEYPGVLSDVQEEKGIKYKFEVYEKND

[4] = tested on: HEK-293T; assay: Inhibition of CREB binding protein (unknown origin) expressed in HEK293T cells assessed as reduction in CREB-mediated gene transcription up to 10 uM by CREB reporter gene assay; format: cell-based; settings: Homo sapiens
In short: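 CREB-mediated gene transcription measured with a CREB reporter assay in HEK 293T cells; compound tested at concentrations up to 10 μM.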

[5] = tested on: HMEC; assay: Toxicity against HMEC up to 5 uM after 72 hrs by MTT assay; format: cell-based; settings: human
In short: (§2)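 Normal human mammary epithelial cells (HMEC) exposed to compound continuously for 72 h; toxicity read at concentrations from 0.1 μM up to 10 μM.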

[6] = tested on: HMEC; assay: Toxicity against HMEC at 10 uM after 72 hrs by MTT assay; format: cell-based; settings: human; in short: as §2
[7] = tested on: HMEC; assay: Toxicity against HMEC at 10 uM after 24 hrs by MTT assay; format: cell-based; settings: human
In short: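 HMEC given a 24 h drug treatment; toxicity assessed at concentrations up to 10 μM.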

[8] = tested on: HMEC; assay: Toxicity against HMEC at 0.1 uM after 72hrs by MTT assay; format: cell-based; settings: human; in short: as §2

Row | SMILES | GI50 [1] [µM] | GI50 [2] [µM] | other results
1 | Nc1nc(NC(=O)c2ccc3ccccc3c2)c2c(ccc3[nH]ccc32)n1 | 8.91 | 8.46 | 
2 | COc1cccc2c1C(=O)c1c(O)c3c(c(O)c1C2=O)C[C@@](O)(C(=O)CO)C[C@@H]3O[C@H]1C[C@H](N)[C@H](O)[C@H](C)O1 [DOXORUBICIN] | 0.085 | 0.15 | Activity [8]: Toxic
3 | CC(=O)Nc1nc(N)c2c(ccc3[nH]ccc32)n1 | 53.5 | 27.2 | 
4 | CCCC(=O)Nc1nc(N)c2c(ccc3[nH]ccc32)n1 | 27.4 | 25.5 | 
5 | CC(C)C(=O)Nc1nc(N)nc2ccc3[nH]ccc3c12 | > 100 | > 100 | 
6 | CC(=O)Nc1nc(N)nc2ccc3[nH]ccc3c12 | 56.5 | 32.6 | 
7 | CCCC(=O)Nc1nc(N)nc2ccc3[nH]ccc3c12 | 26.3 | 26.9 | 
8 | CC(=O)Nc1nc(NC(C)=O)c2c(ccc3[nH]ccc32)n1 | > 100 | > 100 | 

More lines, main results first:

Row | GI50 [1] [µM] | GI50 [2] [µM] | SMILES | other results
9 | 29.8 | 39.7 | CC(C)C(=O)Nc1nc(N)c2c(ccc3[nH]ccc32)n1 | 
10 | 0.44 | 1.6 | Nc1nc(NC(=O)c2ccc3ccccc3c2)nc2ccc3[nH]ccc3c12 | inhibition [3]: inactive; inhibition [4]: inactive; Activity [5]: Non-toxic; Activity [6]: Toxic; Activity [7]: Non-toxic
11 | 11.1 | 15.6 | CC(C)(C)[Si](C)(C)OCCCCC(=O)Nc1nc(N)nc2ccc3[nH]ccc3c12 | 
12 | 3.34 | 4.13 | Nc1nc(N)c2c(ccc3[nH]ccc32)n1 | 
13 | 2.24 | 2.43 | CC(C)(C)[Si](C)(C)OCCCCC(=O)Nc1nc(N)c2c(ccc3[nH]ccc32)n1 | 
14 | 20.3 | 18.7 | CCC(=O)Nc1nc(N)nc2ccc3[nH]ccc3c12 | 
15 | 24.4 | 21.4 | CCC(=O)Nc1nc(N)c2c(ccc3[nH]ccc32)n1 | 
